PfGluPho inh – PfG6PD (Plasmodium falciparum) enzyme inhibition | PfGluPho enzyme, NADPH resazurin-diaphorase fluorescence | inhibition, % at 20 µM | 0.78% of 350,000 active | AID 504690;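 active = inhibition reaching at least a set limit at 20 µM in the primary screen, cut at about 59% in these data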;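 also: 0% = DMSO wells with substrate and 100% = DMSO wells lacking glucose-6-phosphate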
MC4R barr agon – human MC4R agonism via beta-arrestin | P32245 | U2OS MC4R beta-arrestin complementation, luminescence; percent of melanotan II response, DMSO zero | activation, % at 8.9 µM | 0.98% of 360,000 active | AID 540308;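 active = activation above a per-plate cutoff, the mean activation of sample wells on that plate plus 3 SD, cut at about 8% in these data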
ABHD5 PLIN5 PPI – inhibitors of human ABHD5-perilipin-5 interaction. Q00G26+Q8WTS1. Split G. princeps luciferase complementation, luminescence, 4 h. inhibition, % at 4 µM. 0.78% of 360,000 active;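 active = inhibition above the mean inhibition across every tested compound plus 3 SD, cut at about 22% in these data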;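 also: 0% = DMSO only wells and the 100% control is not disclosed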
Target sequence (Q00G26 whole entry, looked up): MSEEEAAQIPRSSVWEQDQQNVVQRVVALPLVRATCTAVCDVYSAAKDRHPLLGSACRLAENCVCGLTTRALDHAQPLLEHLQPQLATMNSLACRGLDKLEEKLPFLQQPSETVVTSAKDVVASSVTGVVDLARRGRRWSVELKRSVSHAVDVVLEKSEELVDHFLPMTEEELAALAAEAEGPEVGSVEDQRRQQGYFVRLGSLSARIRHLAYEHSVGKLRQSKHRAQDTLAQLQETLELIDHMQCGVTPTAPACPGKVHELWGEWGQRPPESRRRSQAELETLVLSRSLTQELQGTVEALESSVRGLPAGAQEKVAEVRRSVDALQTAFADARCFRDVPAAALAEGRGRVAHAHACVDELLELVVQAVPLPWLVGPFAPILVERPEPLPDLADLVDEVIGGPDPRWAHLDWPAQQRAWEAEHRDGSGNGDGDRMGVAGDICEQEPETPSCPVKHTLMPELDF
Target sequence (Q8WTS1 whole entry, looked up): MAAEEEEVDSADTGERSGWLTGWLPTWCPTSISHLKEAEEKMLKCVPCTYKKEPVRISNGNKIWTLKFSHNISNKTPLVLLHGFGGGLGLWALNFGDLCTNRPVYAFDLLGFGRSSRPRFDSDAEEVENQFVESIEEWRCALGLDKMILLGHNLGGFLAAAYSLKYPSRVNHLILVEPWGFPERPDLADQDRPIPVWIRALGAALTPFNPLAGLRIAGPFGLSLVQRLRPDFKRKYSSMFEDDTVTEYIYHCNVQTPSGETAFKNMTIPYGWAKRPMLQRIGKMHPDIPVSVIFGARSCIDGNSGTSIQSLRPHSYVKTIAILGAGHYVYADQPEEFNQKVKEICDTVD
B2AR ag – activates human beta-2 adrenergic receptor causing internalization | P07550 | Am2.2-beta2AR cells, FAP receptor internalization, flow cytometry | response, % (no concentration beside the values) | 0.43% of 340,000 active;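 active = response above a set limit, near 3 SD of response in nonfluorescent compounds, cut at about 42% in these data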
MC4R antag cAMP – human MC4R antagonism in cAMP assay; P32245; MC4R-expressing cells, MTII-stimulated cAMP, LANCE TR-FRET; inhibition, % at 6.5 µM; 0.48% of 360,000 active;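 active = inhibition above its plate's cutoff, the mean of tested wells on that plate plus 3 SD, cut at about 29% in these data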;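 also: 0% = Melanotan II alone and 100% = Melanotan II plus saturating MCL0020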
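material = U2OS cells stably expressing human melanocortin 4 receptor (MC4R) | also added = Melanotan II challenge | dosing = single nominal compound dose of 6.5 µM | detection = TR-FRET with Eu-cAMP and labeled anti-cAMP, 671 nm | replication = singlicate | timing = compound 30 min, challenge 1 h, detection 1 h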
U2OS cAMP counter – nonselective cAMP signaling inhibitor, MC4R antagonist counter-screen; 26% of 1,600 active; inhibition, % at 6.5 µM; parental U2OS, forskolin cAMP, LANCE TR-FRET; shares compounds with MC4R antag cAMP; AID 602193;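 active = mean inhibition over triplicates above the low-control well mean plus 3 SD, set per campaign, cut at about 13% in these data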;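 also: signal is single emission at 671 nm which falls as cellular cAMP rises; 0% = forskolin-stimulated wells and 100% = buffer without forskolin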
MC4R antag conf – human MC4R cAMP antagonism confirmation; shares compounds with MC4R antag cAMP; MC4R-expressing cells, MTII-stimulated cAMP, TR-FRET; inhibition, % at 6.5 µM; 27% of 1,600 active; in the data active = inhibition above about 29%;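 also: 0% = agonist stimulated wells alone and 100% = agonist stimulated wells plus saturating reference antagonist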
* hit, by the source's call; · = no result shown. Compounds with a hit are over-represented: about 3% of the library has one in this group of screens.

SMILES	PfGluPho inh	MC4R barr agon	ABHD5 PLIN5 PPI	B2AR ag	MC4R antag cAMP	U2OS cAMP counter	MC4R antag conf
Nc1ccc2nn(-c3cc([N+](=O)[O-])ccc3O)nc2c1	-1	1	-7	-5	29*	-1	6
CCN1C(=O)C2(C(C(=O)c3cc4ccccc4o3)=C(O)C(=O)N2CCCN2CCOCC2)c2ccccc21 (configuration not stated)	-15	-2	3	-2	42*	22*	50*
O=C1CCC[C@@H]2[C@H](Cc3ccccc3)[C@@H](O)C[C@@H]3CCN1[C@@H]32	-7	-1	7	-3	-2	·	·
COc1cc(OC)c(NS(=O)(=O)c2cc(C(=O)NCCCN3CCOCC3)ccc2C)cc1Cl	11	1	-5	·	7	·	·
CNC(=O)CC1C(=O)N(c2ccc(OC)cc2)C(=S)N1NC(=O)c1cccc(F)c1 (configuration not stated)	-1	1	8	-5	3	·	·
COc1cc(OC)c(/C=C2\C(=O)Nc3ccccc32)c(OC)c1	9	·	·	·	·	·	·
COc1ccc2cc(-c3cc(C(=O)OCC(=O)NC4CCS(=O)(=O)C4)c4ccccc4n3)ccc2c1 (configuration not stated)	-1	3	-6	8	4	·	·
Cc1cc(C)c(NC(=O)c2ccc(CNS(=O)(=O)c3cc(C(F)(F)F)ccc3Cl)cc2)c(C)c1	7	0	0	5	10	·	·
CS(=O)(=O)N(CC(=O)Nc1ccc(CC#N)cc1)c1ccc(C23CC4CC(CC(C4)C2)C3)cc1	16	0	-3	-1	24	·	·
O=C(OC1CCOC1=O)C1CCN(S(=O)(=O)c2ccccc2)CC1 (configuration not stated)	8	-1	0	-5	35*	18*	43*
COC(=O)CNC(c1ccccc1)c1cc(Br)ccc1NC(=O)CCN1CCOCC1 (configuration not stated)	10	2	18	4	29*	6	-5
CC(=O)c1ccc(S(=O)(=O)NCCCC(=O)N(C)Cc2ccc3c(c2)OCO3)cc1	12	-1	1	-5	0	·	·
Cc1ccc(C(=O)Nc2cccc(C(F)(F)F)c2)cc1NC(=O)c1c[nH]c2cc(C(F)(F)F)ccc2c1=O	-5	-2	2	-4	13	·	·
COc1ccc(NC(=O)Nc2ccccc2SC)c(OC)c1	20	1	-3	-7	34*	-3	-10
CC(=O)NC(C)(c1ccccc1)c1nc(/C=C/c2ccccc2)cs1 (configuration not stated)	·	2	-3	·	-3	·	·
O=C(OCC(=O)N1CCc2ccccc2C1)c1ccc(O)cc1	-15	-4	-2	8	3	·	·
O=C(CCC1CCCN(Cc2ccc3c(c2)OCCO3)C1)NCc1ccccc1F (configuration not stated)	6	-3	1	5	29*	-2	2
Cc1cnc(NC(=O)Cc2ccccc2Cl)s1	7	0	-3	-8	30*	-1	-6
O=C(Nc1cccc([N+](=O)[O-])c1)c1ccc2c(c1)C(=O)N(c1ccccn1)C2=O	1	-1	0	11	35*	12	18
O=C(OC1CCOC1=O)c1ccc(Cl)c(S(=O)(=O)N2CCCCC2)c1 (configuration not stated)	-9	1	1	3	34*	11	11
CSc1ccc(Cl)c(C(=O)NCc2ccco2)c1	6	0	9	9	6	·	·
Cc1cccc(C)c1NC(=O)CN(C)C(=O)C1=COCCO1	3	0	-3	-5	8	·	·
Cc1ccc(-c2csc(NC(=O)c3cccc(C)c3)c2C(=O)O)cc1	47	1	-6	9	25	·	·
C#CCOC(=O)Nc1cc(C)n(-c2ccccc2)n1	-25	0	7	5	-1	·	·
C=CCn1c(-c2ccccn2)n[nH]c1=S	·	·	-9	·	·	·	·
Cc1ccc(C)c(S(=O)(=O)NCC(=O)OCC(=O)Nc2sccc2C(N)=O)c1	-1	-1	3	13	49*	13*	33*
O=C(COC(=O)c1ccc(CNS(=O)(=O)c2ccc(F)c(Cl)c2)cc1)NCC1CCCCC1	2	2	-9	2	4	·	·

Compound activity (PubChem BioAssay)
